Results published in ChEMBL document CHEMBL1921791, “Arylsulfonamidopiperidone derivatives as a novel class of factor Xa inhibitors” (Bioorg Med Chem Lett, 2011).

Tests used:
[1] = Permeability from apical to basolateral side of human Caco2 cells at 3 uM; assay type: ADME, cell-based; details: Caco-2, read-out: permeability
Outline: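 Caco-2 monolayers: apical-to-basolateral permeability was measured at pH 6.5 and reported in nm/s.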

[2] = Half life in rat liver microsomes at 0.5 uM at pH 7.4 in presence of NADPH; assay type: ADME, Microsome
Outline: (§1)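 Liver microsomal stability was measured with 0.5 µM compound and 1.0 mg/mL microsomal protein, in 1.0 mM NADPH, 100 mM NaPi and 5.0 mM MgCl₂, at pH 7.4 and 37 °C. Half-life was determined.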

[3] = Half life in human liver microsomes at 0.5 uM at pH 7.4 in presence of NADPH; assay type: ADME, Microsome; outline: as §1
[4] = Half life in mouse liver microsomes at 0.5 uM at pH 7.4 in presence of NADPH; assay type: ADME, Microsome; outline: as §1
[5] = Half life in cynomolgus monkey liver microsomes at 0.5 uM at pH 7.4 in presence of NADPH; assay type: ADME, Macaca fascicularis, Microsome; outline: as §1
[6] = Half life in dog liver microsomes at 0.5 uM at pH 7.4 in presence of NADPH; assay type: ADME, Canis lupus familiaris, Microsome; outline: as §1

Papp A→B at 3 µM [1] [×10⁻⁶ cm/s] | half-life at 0.5 µM [2] [min] | half-life at 0.5 µM [3] [min] | half-life at 0.5 µM [4] [min] | half-life at 0.5 µM [5] [min] | half-life at 0.5 µM [6] [min] | Structure (SMILES)
< 1.5 | – | – | – | – | – | NC(=O)C(=O)N1CC2CC(CN(C(=O)CN3CCC[C@H](NS(=O)(=O)c4ccc5cc(Cl)ccc5c4)C3=O)C2)C1
< 1.5 | – | – | – | – | – | NC(=O)N1CC2CC(C1)CN(C(=O)CN1CCC[C@H](NS(=O)(=O)c3ccc4cc(Cl)ccc4c3)C1=O)C2
< 1.5 | – | – | – | – | – | O=C(CN1CCC[C@H](NS(=O)(=O)c2ccc3cc(Cl)ccc3c2)C1=O)N1CC2CNCC(C2)C1
2.5 | < 2 | < 2 | < 2 | < 2 | < 2 | O=C(CN1CCC[C@H](NS(=O)(=O)c2ccc3cc(Cl)ccc3c2)C1=O)N1C[C@@H]2C[C@H](C1)c1cccc(=O)n1C2
< 1.5 | – | – | – | – | – | Nc1[nH]ncc1C(=O)N1CC2CC(CN(C(=O)CN3CCC[C@H](NS(=O)(=O)c4ccc5cc(Cl)ccc5c4)C3=O)C2)C1
7.3 | < 2 | < 2 | < 2 | < 2 | < 2 | CC(=O)N1CC2CC(C1)CN(C(=O)CN1CCC[C@H](NS(=O)(=O)c3ccc4cc(Cl)ccc4c3)C1=O)C2
< 1.5 | – | – | – | – | – | O=C(CN1CCC[C@H](NS(=O)(=O)c2ccc3cc(Cl)ccc3c2)C1=O)N1CC2CC(C1)CN(C(=O)C1CCNCC1)C2
< 1.5 | – | – | – | – | – | CS(=O)(=O)N1CC2CC(CN(C(=O)CN3CCC[C@H](NS(=O)(=O)c4ccc5cc(Cl)ccc5c4)C3=O)C2)C1
